Assay results: ChEMBL document CHEMBL1208680, “Synthesis and cytotoxicity screening of substituted isobenzofuranones designed from anacardic acids” (Eur J Med Chem, 2010)
In brackets after ≈: the same amount, converted by molar mass. Activity calls are given as the source filed them. No cut-off for these calls is given here.

Legend:
HL-60 [1] = assay: Cytotoxicity against human HL60 cells after 72 hrs by MTT assay; type: functional, cell-based; conditions: HL-60, 72 h
Outline: (§1)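 Cell lines obtained from NCI, kept in RPMI 1640 with 10% FBS, 2 mM glutamine and penicillin/streptomycin at 37 °C, 5% CO2. Seeding: HL-60 0.3 × 10⁶, SF295 0.6 × 10⁵, MDA-MB435 0.1 × 10⁶ cells/mL. Compounds were added 24 h after seeding at 0.39–25.00 in 0.1% DMSO and left for 72 h. MTT at 0.5 mg/mL was added for 3 h, formazan dissolved in DMSO, absorbance read at 595 nm. IC50 by non-linear regression, triplicate, two independent experiments. Doxorubicin served as positive control.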

SF-295 = assay: Cytotoxicity against human SF295 cells after 72 hrs by MTT assay; type: functional, cell-based; conditions: SF-295, 72 h; outline: as §1
MDA-MB-435 = assay: Cytotoxicity against human MDA-MB-435 cells after 72 hrs by MTT assay; type: functional, cell-based; conditions: MDA-MB-435, 72 h; outline: as §1
PBMC = assay: Cytotoxicity against human PBMC after 72 hrs by Alamar blue assay; type: cell-based
Outline: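 PBMC were isolated from heparinized blood of healthy donors on Histopaque-1077 and cultured in RPMI 1640 with 20% FBS plus 2% phytohaemagglutinin. Compounds were added after 24 h at 0.39–25.00 in 0.1% DMSO for 72 h. Alamar Blue was added 24 h before the end. Absorbance at 570 and 595 nm was converted to % reduced. IC50 by non-linear regression, triplicate, two independent experiments.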

HL-60 [2] = assay: Induction of apoptosis in human HL60 cells assessed as reduction of cells in intact membrane at 6 ug/ml by AO/BE staining; type: functional, cell-based
HL-60 [3] = assay: Cytotoxicity against human HL60 cells assessed as cell viability by BrdU incorporation assay; type: functional, cell-based
Outline: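 HL-60 cells at 0.3 × 10⁶ cells/mL were treated for 24 h, with BrdU added for the final 3 h. Cytospin slides were stained by peroxidase immunocytochemistry with diaminobenzidine and haematoxylin counterstain. Two hundred cells per sample were scored for % BrdU-positive. Vehicle was 0.1% DMSO and the positive control doxorubicin. Mean ± S.E.M. from three independent experiments in triplicate.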

HL-60 [4] = assay: Induction of apoptosis in human HL60 cells assessed as increase in DNA strand breaks after 12 hrs by Comet assay; type: functional, cell-based
Outline: (§2)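 Alkaline comet assay on HL-60 cells exposed for 3, 6, 12 or 24 h. Lysis at pH 10, 4 °C, at least 1 h. Unwinding for 20 min in 300 mM NaOH/1 mM EDTA (pH >13), then electrophoresis at 0.81 V/cm for 20 min, 4 °C. Tail classes 0–4 were scored visually on 300 cells and converted to a damage index of 0–400. Vehicle was 0.1% DMSO.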

HL-60 [5] = assay: Induction of apoptosis in human HL60 cells assessed as reduction in viable cells after 24 hrs; type: functional, cell-based
Outline: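 HL-60 cells were exposed for 24 h. Cells were stained with acridine orange and ethidium bromide (each 100 in PBS) and examined by fluorescence microscopy, 300 cells counted per point. Vehicle was 0.1% DMSO; doxorubicin was the positive control. Three independent experiments in triplicate, ANOVA with Newman-Keuls test.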

HL-60 [6] = assay: Induction of apoptosis in human HL60 cells assessed as reduction of cells in intact membrane at 3 ug/ml by AO/BE staining; type: functional, cell-based
HL-60 [7] = assay: Induction of apoptosis in human HL60 cells assessed as increase in DNA damage by Comet assay; type: functional, cell-based; conditions: TDE = time-dependent effect; outline: as §2
HL-60 [8] = assay: Induction of apoptosis in human HL60 cells assessed as increase in DNA double strand breaks after 24 hrs by Comet assay; type: functional, cell-based
Outline: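 Neutral comet assay on HL-60 cells treated for 24 h at 6. Electrophoresis in 100 mM Tris/300 mM sodium acetate, pH 8.5, after 60 min equilibration, then 60 min at 0.5 V/cm. Damage index was scored visually. Vehicle was 0.1% DMSO.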

HL-60 [9] = assay: Induction of apoptosis in human HL60 cells assessed as increase in DNA damage after 24 hrs by Comet assay; type: functional, cell-based; outline: as §2

CCCCCCCCCCCCCCCc1cccc(OC)c1C(=O)OC
IC50 (HL-60 [1]): > 25 mg/L | IC50 (SF-295): > 25 mg/L | IC50 (MDA-MB-435): > 25 mg/L | IC50 (PBMC): > 25 mg/L

CCCCCCCCCCCCC/C=C/c1cccc(OC)c1C(=O)OC
IC50 (HL-60 [1]): 9.96 mg/L (≈ 26.6 µM) | Activity (HL-60 [2]): Active | Activity (HL-60 [3]): Active | Activity (HL-60 [4]): Active | Activity (HL-60 [5]): Dose-dependent effect | IC50 (SF-295): 12.8 mg/L (≈ 34.3 µM) | IC50 (MDA-MB-435): 3.31 mg/L (≈ 8.84 µM) | IC50 (PBMC): 19.8 mg/L (≈ 52.9 µM)

CCCCCCCCCCCCCC(O)C1OC(=O)c2c(OC)cccc21 (racemic)
IC50 (HL-60 [1]): 21 mg/L (≈ 55.8 µM) | Activity (HL-60 [2]): Active | Activity (HL-60 [3]): Active | Activity (HL-60 [4]): Active | IC50 (SF-295): > 25 mg/L | IC50 (MDA-MB-435): 12.3 mg/L (≈ 32.6 µM) | IC50 (PBMC): > 25 mg/L

COc1cccc2c1C(=O)c1c(O)c3c(c(O)c1C2=O)C[C@@](O)(C(=O)CO)C[C@@H]3O[C@H]1C[C@H](N)[C@H](O)[C@H](C)O1 [DOXORUBICIN]
IC50 (SF-295): 0.04 mg/L (≈ 0.0736 µM) | IC50 (MDA-MB-435): 0.03 mg/L (≈ 0.0552 µM)

CCCCCCCCCCCCCCC(Br)c1cccc(OC)c1C(=O)OC (stereo unspecified)
IC50 (HL-60 [1]): > 25 mg/L | IC50 (SF-295): > 25 mg/L | IC50 (MDA-MB-435): > 25 mg/L | IC50 (PBMC): > 25 mg/L

CCCCCCCCCCCCCC(=O)C1OC(=O)c2c(OC)cccc21 (racemic)
IC50 (HL-60 [1]): 3.24 mg/L (≈ 8.65 µM) | Activity (HL-60 [2]): Active | Activity (HL-60 [6]): Active | Activity (HL-60 [3]): inactive | Activity (HL-60 [5]): Dose-dependent effect | Activity (HL-60 [7]): tde | IC50 (SF-295): 10.1 mg/L (≈ 26.9 µM) | Activity (HL-60 [8]): Active | Activity (HL-60 [9]): Dose-dependent effect | IC50 (MDA-MB-435): 8.7 mg/L (≈ 23.2 µM) | IC50 (PBMC): 14.5 mg/L (≈ 38.7 µM)
